Measured values published in ChEMBL document CHEMBL1153878, “Hansch analysis of veratric acid derivatives as antimicrobial agents” (2009).
Values after ≈ are worked out from the molar mass of the structure shown. Values joined by “and” are separate entries in the source; they are usually repeats but may differ in a detail not shown here. Identical values can stand only once.

Experiments:
Assay type in all cases: functional
Aspergillus niger = assay: Antifungal activity against Aspergillus niger MTCC 2425 by serial dilution method; set-up: -logMIC: scale not given here
Bacillus subtilis = assay: Antibacterial activity against Bacillus subtilis MTCC 2423 by serial dilution method; set-up: -logMIC: unit not given here
Procedure, shortened: (§1)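 Tube serial dilution in 1 ml sterile double strength nutrient broth I.P., test range […] per ml. Inoculum: […] of a saline suspension at 10⁵ cfu/ml from a fresh 24-h culture, grown in double strength nutrient broth at 37 ± 1 °C. […] Exact MIC refined by further dilution of the stock.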

Candida albicans = assay: Antifungal activity against Candida albicans MTCC 227 by serial dilution method; set-up: -logMIC: unit not given here
Staphylococcus aureus = assay: Antibacterial activity against Staphylococcus aureus MTCC 1430 by serial dilution method; set-up: -logMIC: scale not given here; procedure, shortened: as §1
Escherichia coli = assay: Antibacterial activity against Escherichia coli MTCC 739 by serial dilution method; set-up: -logMIC: scale not given here; procedure, shortened: as §1
[1] = Aspergillus niger, MTCC 2425, read-out: MIC
[2] = Bacillus subtilis, MTCC 2423, read-out: MIC
[3] = Candida albicans, MTCC 227, read-out: MIC
[4] = Staphylococcus aureus, MTCC 1430, read-out: MIC
[5] = Escherichia coli, MTCC 739, read-out: MIC

SMILES	-logMIC (Aspergillus niger)	MIC (Aspergillus niger; [1])	-logMIC (Bacillus subtilis)	MIC (Bacillus subtilis; [2])	-logMIC (Candida albicans)	MIC (Candida albicans; [3])	-logMIC (Staphylococcus aureus)	MIC (Staphylococcus aureus; [4])	-logMIC (Escherichia coli)	MIC (Escherichia coli; [5])	MIC (Aspergillus niger)	MIC (Bacillus subtilis)	MIC (Candida albicans)	MIC (Staphylococcus aureus)	MIC (Escherichia coli)
COc1ccc(C(=O)Nc2cccc(Cl)c2)cc1OC	1.32	14 µg/mL (≈ 48 µM)	1.39	12 µg/mL (≈ 41.1 µM)	1.29	15 µg/mL (≈ 51.4 µM)	1.17	20 µg/mL (≈ 68.6 µM)	1.23	17 µg/mL (≈ 58.3 µM)	–	–	–	–	–
COc1ccc(C(=O)N(C)C)cc1OC	1.31	10 µg/mL (≈ 47.8 µM)	1.21	13 µg/mL (≈ 62.1 µM)	1.31	10 µg/mL (≈ 47.8 µM)	1.08	17 µg/mL (≈ 81.2 µM)	1.15	15 µg/mL (≈ 71.7 µM)	–	–	–	–	–
CCCCCCOC(=O)c1ccc(OC)c(OC)c1	1.28	14 µg/mL (≈ 52.6 µM)	1.33	12.5 µg/mL (≈ 46.9 µM)	1.3	13 µg/mL (≈ 48.8 µM)	1.2	16.5 µg/mL (≈ 62 µM)	1.22	16 µg/mL (≈ 60.1 µM)	–	–	–	–	–
COc1ccc(C(=O)NCCO)cc1OC	1.29	11.5 µg/mL (≈ 51.1 µM)	1.18	15 µg/mL (≈ 66.6 µM)	1.29	11.5 µg/mL (≈ 51.1 µM)	1.04	21 µg/mL (≈ 93.2 µM)	1.08	19 µg/mL (≈ 84.4 µM)	–	–	–	–	–
COc1ccc(C(=O)Nc2ccc(Cl)cc2)cc1OC	1.3	14.5 µg/mL (≈ 49.7 µM)	1.28	15 µg/mL (≈ 51.4 µM)	1.34	13.5 µg/mL (≈ 46.3 µM)	1.19	19 µg/mL (≈ 65.1 µM)	1.39	12 µg/mL (≈ 41.1 µM)	–	–	–	–	–
COc1ccc(C(=O)OCc2ccccc2)cc1OC	1.29	14 µg/mL (≈ 51.4 µM)	1.34	12.5 µg/mL (≈ 45.9 µM)	1.3	13.5 µg/mL (≈ 49.6 µM)	1.1	21.5 µg/mL (≈ 79 µM)	1.18	18 µg/mL (≈ 66.1 µM)	–	–	–	–	–
COc1ccc(C(=O)Oc2cccc3cccnc23)cc1OC	1.34	14 µg/mL (≈ 45.3 µM)	1.53	9 µg/mL (≈ 29.1 µM)	1.35	13.5 µg/mL (≈ 43.6 µM)	1.45	11 µg/mL (≈ 35.6 µM)	1.56	8.5 µg/mL (≈ 27.5 µM)	–	–	–	–	–
COc1ccc(C(=O)N(CCO)CCO)cc1OC	1.36	12 µg/mL (≈ 44.6 µM)	1.31	12.5 µg/mL (≈ 46.4 µM)	1.31	12.5 µg/mL (≈ 46.4 µM)	1.21	16.5 µg/mL (≈ 61.3 µM)	1.21	16.5 µg/mL (≈ 61.3 µM)	–	–	–	–	–
CCOC(=O)c1ccc(OC)c(OC)c1	1.23	12 µg/mL (≈ 57.1 µM)	1.12	16 µg/mL (≈ 76.1 µM)	1.23	12 µg/mL (≈ 57.1 µM)	0.98	22 µg/mL (≈ 105 µM)	1.02	20 µg/mL (≈ 95.1 µM)	–	–	–	–	–
COc1ccc(C(=O)NN)cc1OC	1.12	15 µg/mL (≈ 76.5 µM)	1.15	14 µg/mL (≈ 71.4 µM)	1.15	14 µg/mL (≈ 71.4 µM)	0.93	23 µg/mL (≈ 117 µM)	0.93	23 µg/mL (≈ 117 µM)	–	–	–	–	–
COc1ccc(C(=O)Nc2ccccc2Cl)cc1OC	1.34	13.5 µg/mL (≈ 46.3 µM)	1.39	12 µg/mL (≈ 41.1 µM)	1.34	13.5 µg/mL (≈ 46.3 µM)	1.28	15 µg/mL (≈ 51.4 µM)	1.23	17 µg/mL (≈ 58.3 µM)	–	–	–	–	–
COc1ccc(C(=O)Nc2ccccc2C)cc1OC	1.4	11 µg/mL (≈ 40.5 µM)	1.26	15 µg/mL (≈ 55.3 µM)	1.31	13 µg/mL (≈ 47.9 µM)	1.2	17 µg/mL (≈ 62.7 µM)	1.16	18.5 µg/mL (≈ 68.2 µM)	–	–	–	–	–
COc1ccc(C(=O)NCc2ccccc2)cc1OC	1.36	12 µg/mL (≈ 44.2 µM)	1.32	13 µg/mL (≈ 47.9 µM)	1.32	13 µg/mL (≈ 47.9 µM)	1.15	19 µg/mL (≈ 70 µM)	1.15	19 µg/mL (≈ 70 µM)	–	–	–	–	–
CCCOC(=O)c1ccc(OC)c(OC)c1	1.2	14 µg/mL (≈ 62.4 µM)	1.2	14 µg/mL (≈ 62.4 µM)	1.1	18 µg/mL (≈ 80.3 µM)	0.98	24 µg/mL (≈ 107 µM)	1.25	12.5 µg/mL (≈ 55.7 µM)	–	–	–	–	–
CCCCOC(=O)c1ccc(OC)c(OC)c1	1.15	17 µg/mL (≈ 71.3 µM)	1.2	15 µg/mL (≈ 63 µM)	1.2	15 µg/mL (≈ 63 µM)	1.1	19 µg/mL (≈ 79.7 µM)	1.1	19 µg/mL (≈ 79.7 µM)	–	–	–	–	–
COc1ccc(C(=O)OCC(C)C)cc1OC	1.28 and 1.17	12.5 µg/mL (≈ 52.5 µM)	1.23 and 1.17	14 µg/mL (≈ 58.8 µM)	1.25 and 1.34	13.5 µg/mL (≈ 56.7 µM)	1.08 and 1.1	20 µg/mL (≈ 83.9 µM)	1.17 and 1.1	16 µg/mL (≈ 67.1 µM)	16 µg/mL (≈ 67.1 µM)	16 µg/mL (≈ 67.1 µM)	11 µg/mL (≈ 46.2 µM)	19 µg/mL (≈ 79.7 µM)	19 µg/mL (≈ 79.7 µM)

SMILES	-logMIC (Aspergillus niger)	MIC (Aspergillus niger; [1])	-logMIC (Bacillus subtilis)	MIC (Bacillus subtilis; [2])	-logMIC (Candida albicans)	MIC (Candida albicans; [3])	-logMIC (Staphylococcus aureus)	MIC (Staphylococcus aureus; [4])	-logMIC (Escherichia coli)	MIC (Escherichia coli; [5])	MIC (Aspergillus niger)	MIC (Bacillus subtilis)	MIC (Candida albicans)	MIC (Staphylococcus aureus)	MIC (Escherichia coli)
COc1ccc(C(=O)OC(C)(C)C)cc1OC	1.3	12 µg/mL (≈ 50.4 µM)	1.2	15 µg/mL (≈ 63 µM)	1.38	10 µg/mL (≈ 42 µM)	1.08	20 µg/mL (≈ 83.9 µM)	1.08	20 µg/mL (≈ 83.9 µM)	–	–	–	–	–
CCNC(=O)c1ccc(OC)c(OC)c1	1.26	11.5 µg/mL (≈ 55 µM)	1.21	13 µg/mL (≈ 62.1 µM)	1.31	10 µg/mL (≈ 47.8 µM)	0.95	23.5 µg/mL (≈ 112 µM)	1.01	20 µg/mL (≈ 95.6 µM)	–	–	–	–	–
CCCNC(=O)c1ccc(OC)c(OC)c1	1.28	12 µg/mL (≈ 53.7 µM)	1.23	13 µg/mL (≈ 58.2 µM)	1.25	12.5 µg/mL (≈ 56 µM)	1.08	19 µg/mL (≈ 85.1 µM)	1.08	19 µg/mL (≈ 85.1 µM)	–	–	–	–	–
COc1ccc(C(=O)N2CCOCC2)cc1OC	1.33	12 µg/mL (≈ 47.8 µM)	1.28	13 µg/mL (≈ 51.7 µM)	1.37	11 µg/mL (≈ 43.8 µM)	1.08	21 µg/mL (≈ 83.6 µM)	1.17	17 µg/mL (≈ 67.7 µM)	–	–	–	–	–
CCCCCCCOC(=O)c1ccc(OC)c(OC)c1	1.37	12 µg/mL (≈ 42.8 µM)	1.35	12.5 µg/mL (≈ 44.6 µM)	1.25	16 µg/mL (≈ 57.1 µM)	1.25	16 µg/mL (≈ 57.1 µM)	1.3	14 µg/mL (≈ 49.9 µM)	–	–	–	–	–
COc1ccc(C(=O)Oc2ccccc2)cc1OC	1.34	11.5 µg/mL (≈ 44.5 µM)	1.27	14 µg/mL (≈ 54.2 µM)	1.3	12.5 µg/mL (≈ 48.4 µM)	1.15	18 µg/mL (≈ 69.7 µM)	1.21	16 µg/mL (≈ 61.9 µM)	–	–	–	–	–
CNC(=O)c1ccc(OC)c(OC)c1	1.18	12.5 µg/mL (≈ 64 µM)	1.18	13 µg/mL (≈ 66.6 µM)	1.28	13 µg/mL (≈ 66.6 µM)	0.95	22 µg/mL (≈ 113 µM)	1.05	17 µg/mL (≈ 87.1 µM)	–	–	–	–	–
COc1ccc(C(=O)OCCC(C)C)cc1OC	1.3	12.5 µg/mL (≈ 49.5 µM)	1.31	12.5 µg/mL (≈ 49.5 µM)	1.2	16 µg/mL (≈ 63.4 µM)	1.1	20 µg/mL (≈ 79.3 µM)	1.2	16 µg/mL (≈ 63.4 µM)	–	–	–	–	–
COc1ccc(C(=O)N2CCCCC2)cc1OC	1.28	13 µg/mL (≈ 52.1 µM)	1.33	12 µg/mL (≈ 48.1 µM)	1.25	14 µg/mL (≈ 56.2 µM)	1.15	17.5 µg/mL (≈ 70.2 µM)	1.1	20 µg/mL (≈ 80.2 µM)	–	–	–	–	–
COc1ccc(C(=O)OC(C)C)cc1OC	1.25	12.5 µg/mL (≈ 55.7 µM)	1.2	14 µg/mL (≈ 62.4 µM)	1.35	10 µg/mL (≈ 44.6 µM)	1.01	22 µg/mL (≈ 98.1 µM)	1.2	14 µg/mL (≈ 62.4 µM)	–	–	–	–	–
C=CCOC(=O)c1ccc(OC)c(OC)c1	1.2	14 µg/mL (≈ 63 µM)	1.25	12.5 µg/mL (≈ 56.2 µM)	1.1	18 µg/mL (≈ 81 µM)	1	22 µg/mL (≈ 99 µM)	1.1	18 µg/mL (≈ 81 µM)	–	–	–	–	–
COc1ccc(C(=O)Nc2ccccc2)cc1OC	1.29	13 µg/mL (≈ 50.5 µM)	1.25	14 µg/mL (≈ 54.4 µM)	1.2	16 µg/mL (≈ 62.2 µM)	1.05	23 µg/mL (≈ 89.4 µM)	1.04	23 µg/mL (≈ 89.4 µM)	–	–	–	–	–
CCCCCOC(=O)c1ccc(OC)c(OC)c1	1.1	20 µg/mL (≈ 79.3 µM)	1.31	12.5 µg/mL (≈ 49.5 µM)	1.1	20 µg/mL (≈ 79.3 µM)	1.1	20 µg/mL (≈ 79.3 µM)	1.1	20 µg/mL (≈ 79.3 µM)	–	–	–	–	–
COc1ccc(C(N)=O)cc1OC	1.2	11 µg/mL (≈ 60.7 µM)	1.09	15 µg/mL (≈ 82.8 µM)	1.25	10 µg/mL (≈ 55.2 µM)	0.9	23 µg/mL (≈ 127 µM)	0.95	20 µg/mL (≈ 110 µM)	–	–	–	–	–
O=C(O)c1cn(C2CC2)c2cc(N3CCNCC3)c(F)cc2c1=O [CIPROFLOXACIN]	–	–	3.33	–	–	–	3.33	–	3.33	–	–	–	–	–	–
OC(Cn1cncn1)(Cn1cncn1)c1ccc(F)cc1F [FLUCONAZOLE]	2.64	–	–	–	2.64	–	–	–	–	–	–	–	–	–	–
